In publication PMC5164959 (Biochemical pharmacology, 2016):

How the values were obtained:
PKC = PKC activation: phosphorylation of PKC substrates by western blot in U87 cells; format: cell-based, human; conditions: treatment for 30 min
Outline: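 Glioblastoma cells were treated 30 min with 4 or 40 μM test compound or 100 nM PMA, with or without 1 h pretreatment with 500 nM bisindolylmaleimide II. Cleared Triton lysates (50 μg) were run on 8.75% SDS-PAGE and probed with phospho-(Ser) PKC substrate antibody, detected by alkaline phosphatase chemiluminescence. Three independent experiments were quantified.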

5-HT2C = target: T1, 5-HT2C (Homo sapiens, UniProt P28335); assay: Radioligand competition binding assay; conditions: read-out: Ki 5-HT2C; Cheng-Prusoff from best-fit IC50
T1 sequence (P28335 33-458): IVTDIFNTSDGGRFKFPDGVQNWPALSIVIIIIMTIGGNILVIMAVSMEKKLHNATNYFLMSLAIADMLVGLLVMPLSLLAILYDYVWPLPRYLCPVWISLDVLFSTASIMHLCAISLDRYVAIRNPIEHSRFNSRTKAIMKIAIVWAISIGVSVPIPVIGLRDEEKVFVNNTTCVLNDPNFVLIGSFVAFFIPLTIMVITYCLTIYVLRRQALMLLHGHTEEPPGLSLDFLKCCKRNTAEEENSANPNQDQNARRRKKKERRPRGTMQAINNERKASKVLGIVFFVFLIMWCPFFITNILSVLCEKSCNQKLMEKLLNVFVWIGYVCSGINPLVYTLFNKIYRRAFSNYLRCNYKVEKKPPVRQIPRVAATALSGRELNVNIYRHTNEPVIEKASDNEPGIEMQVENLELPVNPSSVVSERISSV

DGKε = conditions: cited from earlier work
5-HTRs = assay: Agonist functional assays at 5 serotonin receptors; format: cell-based; conditions: 5 receptors where low Ki values were observed; data not shown
DGKβ = DGKβ (Rattus norvegicus, UniProt P49621); assay: Kinase assay with HEK 293T cell homogenate over-expressing DGKβ; format: biochemical; conditions: 20 μM inhibitor, dioleoyl DAG liposomes
Outline: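 Reactions contained 5 μg homogenate, 2 mM liposomes (10 mol% dioleoyl DAG, 40 mol% PS, 50 mol% PC), buffer B, 1 mM DTT, 1 mM CaCl2 and [γ32P]-ATP, 20 min at 30°C. Test compound was added from DMSO. Organic-phase 32P was counted and expressed as percent of DMSO control after subtracting the GFP-lysate background.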

Cc1nc2sccn2c(=O)c1CCN1CCC(=C(c2ccccc2)c2ccc(F)cc2)CC1 [R59022]
Activation of PKC (PKC): activate PKC | Ki (5-HT2C): 0.8 nM | Inhibition of DGKε (DGKε): reported to inhibit | Agonist activity at 5-HTRs (5-HTRs): very low to no activity | Activity of DGKβ, percent of control (DGKβ): not detectably inhibited
